The list is not random: actives were taken first. Their share in the collection is about 1.5%.
RAD52 inh: RAD52 DNA annealing inhibitors, primary screen, biochemical, FRET, single point, set 2; recombinant RAD52 DNA annealing, FRET fluorescence; 0.46% of 360,000 active; DNA repair protein RAD52 homolog (Homo sapiens), P43351; inhibition, % at 18.7 µM;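 active = every replicate showing at least 50% inhibition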
GSIS activator: GLuc luminescence reporter in INS-1E cells, primary screen for activators of glucose-dependent secretion of insulin | 0.61% of 370,000 active | INS-1E GLuc reporter insulin secretion, 2-3 h | AID 743287, 2014 | activation, % at 16.6 µM;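 active = lowest replicate activation of at least 40%, so every replicate reaches that level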;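 note: 0% = median of neutral control wells and 100% = median of IBMX positive control wells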
S100A4 inh HTS: inhibitors of S100A4-myosin IIA peptide binding, primary screen, biochemical, fluorescence polarization, TAMRA-MyoIIA peptide; Protein S100-A4 (Homo sapiens), P26447; inhibition, % at 10.7 µM; 0.14% of 360,000 active; AID 652163, 2013;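 active = mean inhibition of at least 70% across replicates, with every replicate also reaching that level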
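Material: S100A4 monomer (human). Medium: Calcium-containing HEPES buffer, pH 7.2. Probe or stimulus: labelled myosin peptide probe, 5 nM. Compound dosing: one concentration per compound. Timing: polarization read 5 min after assay mix addition, stable 5–60 min. Benchmarks: DMSO as neutral control, TFP as positive control.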
AF4-AF9 inh: inhibitors of AF4 peptide binding to AF9, primary screen, biochemical, AlphaScreen, biotin-AF4 peptide, FLAG-AF9, single point; Protein AF-9 (Homo sapiens), P42568; 0.47% of 350,000 active; inhibition, % at 10 µM;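 active = every replicate reaching a set inhibition limit, whatever the replicate mean, cut at about 25% in these data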;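 note: 0% = plate neutral control median and 100% = total signal loss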
Target sequence (P42568 whole entry, looked up): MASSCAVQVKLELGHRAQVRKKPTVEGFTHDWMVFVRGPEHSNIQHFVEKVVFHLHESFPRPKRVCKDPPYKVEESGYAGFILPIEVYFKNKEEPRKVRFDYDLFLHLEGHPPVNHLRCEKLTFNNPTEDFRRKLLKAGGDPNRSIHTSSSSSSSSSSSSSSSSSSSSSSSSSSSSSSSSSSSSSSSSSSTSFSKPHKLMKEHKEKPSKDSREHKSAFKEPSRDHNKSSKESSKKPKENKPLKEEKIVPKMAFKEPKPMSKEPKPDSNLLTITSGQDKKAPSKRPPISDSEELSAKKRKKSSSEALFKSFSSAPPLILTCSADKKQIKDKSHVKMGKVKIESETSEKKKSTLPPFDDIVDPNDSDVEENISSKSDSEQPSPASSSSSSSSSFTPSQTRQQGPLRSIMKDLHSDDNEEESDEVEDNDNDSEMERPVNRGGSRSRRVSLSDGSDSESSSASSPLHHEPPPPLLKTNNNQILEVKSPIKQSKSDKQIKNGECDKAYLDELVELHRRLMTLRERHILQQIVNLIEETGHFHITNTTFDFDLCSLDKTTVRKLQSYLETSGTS
ERAP1 HTS inh: human ERAP1 aminopeptidase inhibitors, primary screen, biochemical, single point, plate reader. Endoplasmic reticulum aminopeptidase 1 (Homo sapiens), Q9NZ08. recombinant ERAP1, Leu-AMC fluorescence, 60 min. inhibition, % at 10.7 µM. 0.15% of 340,000 active;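 active = mean replicate inhibition of at least 30%, or all replicates individually reaching that 30% level; inactive = mean below 30% and not every replicate reaching it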;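 note: 0% = neutral control wells and 100% = L-leucinethiol positive control wells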
The depositor's hits bear a star; · = no result given; ! = a repeat was not active.

SMILES	RAD52 inh	GSIS activator	S100A4 inh HTS	AF4-AF9 inh	ERAP1 HTS inh
Cn1cc(C=C2C(=O)OC3(CCCCC3)OC2=O)c2ccccc21	-22.2	·	-8.0	25.7*	-2.1
CO[C@H]1CN(C)C(=O)c2ccc(NC(=O)CC(F)(F)F)cc2OC[C@H](C)NC[C@H]1C	-60.6	-4.0	-10.6	-3.7	-0.2
COCCN=C1N[C@@H](c2ccc(Br)cc2)C(C(=O)OC)=C(C)N1Cc1ccccc1	20.8	·	-1.2	2.8	90.7*
C[C@H]1CN([C@@H](C)CO)C(=O)c2ccccc2-c2ccccc2CO[C@@H]1CN(C)S(=O)(=O)c1ccsc1	·	-25.2	·	·	·
O=[N+]([O-])c1ccc(CNc2ccc(Cl)cc2)s1	-14.0	-2.0	-2.5	30.3*	3.5
COCC(=O)Nc1ccc2c(c1)[C@@H]1C[C@@H](CC(=O)N3CCOCC3)O[C@@H](CO)[C@@H]1O2	-7.2	4.8	85.6*	-1.9	3.2
Cc1cc(N2CCN(C)CC2)nc2ccc(NC(=S)N3CCN(c4ccc(F)cc4)CC3)cc12	-6.4	-28.8	-2.4	-6.9	-4.2
Cc1noc(C)c1S(=O)(=O)N(C)C[C@H]1Oc2ccc(NC(=O)Cc3cn(C)c4ccccc34)cc2C(=O)N([C@H](C)CO)C[C@@H]1C	·	2.2	·	·	·
CCSc1ccc(C(=O)Nc2cccc(C)n2)cc1[N+](=O)[O-]	·	58.7*	·	·	·
CCCCSc1nc2[nH]ncc2c(=O)[nH]1	-13.9	68.9*	-6.6	0.1	3.7
Cc1ccc2oc(-c3cccc(NC(=O)Cc4cccs4)c3)nc2c1	·	64.7*	·	·	·
COc1ccc(S(=O)(=O)Nc2ccc3c(c2)C(=O)N([C@H](C)CO)C[C@H](C)[C@H](CN(C)C(=O)Nc2ccc(C(F)(F)F)cc2)OCCCC[C@@H](C)O3)cc1	-67.5	26.6	6.7	-2.3	-2.9
O=S(=O)(NN1CCOCC1)c1cc(Cl)cc(Cl)c1O	-15.7	9.9	-5.4	-9.2	37.4*
O=C(NC1Cc2ccccc2C1)[C@@H]1[C@@H](CO)[C@@H]2Cn3c(cccc3=O)[C@@H]2N1C(=O)C1CC1	11.0	9.5	0.7	-0.1	-3.3
COc1ccc2c3c([nH]c2c1)[C@@H](CO)N(C(=O)c1ccc(F)cc1)CC31CN(C(=O)Nc2ccc(F)cc2)C1	·	-15.4	·	·	·
C[C@@H]1CN([C@@H](C)CO)C(=O)c2cc(C#C[C@@H](C)O)cnc2O[C@H]1CN(C)C(=O)Cc1ccncc1	-17.3	13.3	87.3*	-1.4	-2.7
COc1ccc(C#Cc2ccc([C@@H]3[C@@H](CO)N4CCCCN(C(=O)Nc5ccccc5)C[C@@H]34)cc2)cc1	-17.6	-3.6	-0.6	-10.5	3.4
NC(=NCCc1c[nH]c2ccccc12)NS(=O)(=O)c1cc(F)ccc1F	-13.8	-1.3	2.1	6.8	42.6*
COc1ccc(C=C2C(=O)OC(C)(C)OC2=O)cc1OC	-17.3	9.3	4.4	1.6	-4.6
O=c1c(OC2OC(CO)C(O)C(O)C2O)c(-c2ccc(O)c(O)c2)oc2cc(O)cc(O)c12 (stereo not given)	1.3	-3.3	1.2	-3.3	56.3*
CN(C)C(=O)c1cccc(-c2ccccc2[C@H]2[C@H](C#N)N(C(=O)C3CCC3)[C@H]2CO)c1	61.9*	7.0	3.2	-1.0	3.8

Assay outcomes from PubChem BioAssay.
